Shown are actives, neighbours in structure and some others; about 2.4% of the full set was active somewhere.
miR-122 sensor = blocks miR-122 activity in Huh7 sensor cells; actives 0.3% (n = 340,000); activation (reporter increase), % at 12.5 µM; Huh7 miR-122 Renilla luciferase sensor, 48 h; neutral wells = 0, positive control = 100; AID 602342;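 active = mean replicate activation score at least 90 and every replicate individually at or above 90; inconclusive = only one of the two criteria met; inactive = neither criterion met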;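 also: higher luciferase means less miR-122 activity so hits act as miR-122 inhibitors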
Env fusion inh = inhibitors of HIV Env-mediated cell fusion; inhibition, % at 12.3 µM; HeLa-JRFL Env/CEM21 cell fusion, luciferase; AID 651610; actives 1.1% (n = 360,000);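 active = mean replicate inhibition score of at least 50 and every replicate individually at or above 50; inconclusive = only one of the two criteria met; inactive = mean below 50 and not all replicates reaching 50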
Cneo AK release = Cryptococcus neoformans lysis via adenylate kinase release; C. neoformans lysis, adenylate kinase release luminescence, 4 h; normalised: neutral wells 0, clomiphene wells 100; lysis activity, % at 15 µM; actives 0.2% (n = 360,000);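 active = mean lysis activity across replicates of at least 80%, whatever share of replicates individually reach that level; inactive = mean lysis activity below 80%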
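Test system: log-phase Cryptococcus neoformans yeast cells. Input: 5 × 10^6 yeast cells/mL. Medium: fresh YPD growth medium. Doses: single dose. Incubation: static 4 h at 37 °C with compound, 1 h detection. Measured by: luminescent adenylate kinase detection reagent. Read-out: signal increase indicating cell lysis. Benchmarks: Clomiphene.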
dFosB act = activators of mouse delta FosB homodimer. actives 0.99% (n = 340,000). activation, % at 25 µM. AID 493131. purified delta FosB, TAMRA-CDK5 oligo fluorescence polarization; percent of positive-control signal above neutral wells. P13346;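 active = mean activation above about 17%, with every replicate also reaching it, limit read from the data, passing the limit was not always enough; inconclusive = only one of the two conditions met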
GSIS activator = GLuc luminescence reporter in INS-1E cells, primary screen for activators of glucose-dependent secretion of insulin; INS-1E GLuc reporter insulin secretion, 2-3 h; activation, % at 16.6 µM; actives 0.61% (n = 370,000); AID 743287;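 active = lowest replicate activation of at least 40%, so every replicate reaches that level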
Rtt109 Vps75 = C. albicans Rtt109 histone acetyltransferase inhibition. Q5AAJ8. purified Rtt109/Vps75, ThioGlo CoA-SH fluorescence, 4 h. inhibition, % at 34.9 µM. actives 0.16% (n = 330,000);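 active = inhibition of at least 50% in every replicate; inconclusive = best replicate reaches 50% inhibition but some replicates fall short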
Target sequence (Q5AAJ8 whole entry, looked up): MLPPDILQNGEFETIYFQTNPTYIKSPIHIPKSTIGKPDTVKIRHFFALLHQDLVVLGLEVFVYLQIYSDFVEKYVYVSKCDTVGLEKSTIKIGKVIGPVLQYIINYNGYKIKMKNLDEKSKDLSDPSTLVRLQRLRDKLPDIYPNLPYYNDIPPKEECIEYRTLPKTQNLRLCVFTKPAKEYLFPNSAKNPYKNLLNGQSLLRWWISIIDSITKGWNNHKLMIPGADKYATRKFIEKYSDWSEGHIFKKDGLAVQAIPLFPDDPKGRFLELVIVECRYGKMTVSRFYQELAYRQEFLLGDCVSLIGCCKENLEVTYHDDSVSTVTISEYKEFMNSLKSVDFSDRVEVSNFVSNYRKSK
A number is an active result; i = inactive; ? = inconclusive; nt = not tested or not shown.

SMILES	miR-122 sensor	Env fusion inh	Cneo AK release	dFosB act	GSIS activator	Rtt109 Vps75
CC(C)CSc1nc2c(c(=O)[nH]c(=O)n2C)n1CCc1ccccc1	i	nt	i	i	71	i
CC(=O)Nc1ccc(NC(=O)COC(=O)/C=C/c2ccc3c(c2)OCO3)cc1	nt	i	i	i	i	i
CN1CCN(c2ccccc2NC(=O)C(Cc2ccccc2)n2cccc2)CC1 (configuration not stated)	nt	77.5	i	i	i	i
COCCCNS(=O)(=O)c1ccc(OC)c(Cl)c1Cl	i	nt	i	i	i	i
COc1cccc(S(=O)(=O)N[C@@H]2CC[C@@H](CCNC(=O)Nc3cc(F)ccc3F)O[C@@H]2CO)c1	nt	i	i	nt	i	nt
O=C(CN1CCCCC1)n1c2ccccc2c2ccccc21	i	i	i	i	i	55.8
CCOc1ccccc1C=C1SC(=S)NC1=O	i	78	i	i	i	i
O=C(C[C@H]1C[C@@H]2c3cc(NC(=O)NC4CCCCC4)ccc3O[C@@H]2[C@H](CO)O1)NC1CCCC1	nt	nt	nt	nt	i	nt
CC1(C(=O)NS(=O)(=O)c2ccc(Cl)s2)CCN1C(=O)C1(c2ccc(Cl)cc2)CC1 (configuration not stated)	i	i	i	nt	nt	nt
CCCn1c(C)cc(C(=O)COc2ccc(C)nc2[N+](=O)[O-])c1C	i	i	i	i	nt	i
CCCCCCCCNCCS(=O)(=O)NCCCCCCCC	i	nt	i	i	682	i
CCN(CC)S(=O)(=O)c1cc([N+](=O)[O-])ccc1NNC(=O)Nc1ccc(Cl)c(Cl)c1	i	97	i	i	nt	i
Cn1ccnc1CC(O)(c1ccccc1)c1ccccc1	i	i	i	i	i	i
CCN1C(=O)/C(=C\C=C2/C=CC=CN2CC)SC1=S	i	i	nt	25	i	i
Cc1ccnc(N/C=C(/NC(=O)c2ccccc2)C(=O)N/N=C\c2ccc(Cl)cc2)n1	i	i	i	19	i	i
COc1ccc(NC(=O)CCCOc2ccc(Cl)c(C)c2)cc1S(=O)(=O)N1CCOCC1	i	58.9	i	i	i	i
Cc1ccc(S(=O)(=O)N2C[C@H]3[C@H]4C(=O)N(Cc5ccccc5)C(=O)[C@H]4CC(=O)[C@H]3[C@@H]2c2ccccc2Cl)cc1	i	60.0	i	nt	i	nt
C[C@@H]1CCCCO[C@@H](CN(C)S(=O)(=O)c2cn(C)cn2)[C@H](C)CN([C@H](C)CO)C(=O)c2cc(NC(=O)CCC(F)(F)F)ccc2O1	i	i	i	nt	i	nt
CCCCCCCCN1C(=O)[C@H](CC(=O)NCc2cccc3ccccc23)C[C@@]2(C(=O)OCC)CCCC=C12	nt	75.8	nt	nt	nt	nt
CCCN(C(=O)CCc1cn(CCC)c2ccccc12)c1ccc(N(C)c2ccccn2)cc1	nt	i	nt	nt	nt	nt
C[C@H](CO)N1C[C@H](C)[C@@H](CN(C)S(=O)(=O)c2cccc(F)c2)OCc2ccccc2-c2ccccc2C1=O	nt	i	nt	nt	i	nt
CC(=O)c1ccc(OCC(O)CN2CCN(CC(O)COc3ccc(C(C)=O)cc3)CC2)cc1 (configuration not stated)	i	nt	i	i	nt	i
COc1cc(/C=C2\SC(=S)N(Nc3ccccc3)C2=O)ccc1O	nt	i	i	?	i	i
COC(=O)CN(C(=S)Nc1ccc(F)cc1)C1CC(=O)N(c2ccc(OC)cc2)C1=O (configuration not stated)	i	71	i	i	nt	i
CCn1c(COc2ccc(C)cc2)nnc1SCC(=O)Nc1cc(OC)ccc1OC	i	58.0	i	i	nt	i
C[C@H](CO)N1C[C@H](C)[C@@H](CN(C)C)Oc2ccc(NS(C)(=O)=O)cc2CC1=O	i	nt	i	nt	i	nt

Compound activity from PubChem.
